# According to ChEMBL document CHEMBL3259682, “Synthesis, β-haematin inhibition, and in vitro antimalarial testing of isocryptolepine analogues: SAR study of indolo[3,2-c]quinolines with various substituents at C2, C6, and N11” (Bioorg Med Chem, 2014):
# Key:
# [1] = Resistance index, ratio of IC50 for chloroquine/pyrimethamine-resistant Plasmodium falciparum K1 to IC50 for erythrocytic stage of chloroquine-sensitive Plasmodium falciparum NF54; type: functional
# Outline: (§1)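 Chloroquine/pyrimethamine-resistant K1 and drug-susceptible NF54 P. falciparum were grown in hypoxanthine-free RPMI 1640 with HEPES, NaHCO₃, neomycin and Albumax, in human A⁺ erythrocytes at 2.5% haematocrit and 0.3% parasitaemia. DMSO stocks were 10 mg/mL, tested in eleven 3-fold dilutions under 4% CO₂/3% O₂/93% N₂. ³H-hypoxanthine was added at 48 h, then 24 h more before filter harvest. IC₅₀ is the mean of two assays; RI = K1/NF54 IC₅₀.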
# Plasmodium falciparum [2] = experiment: Antimalarial activity against erythrocytic stage of chloroquine/pyrimethamine-resistant Plasmodium falciparum K1 after 48 hrs by [3H]-hypoxanthine incorporation assay; type: functional, organism-based; outline: as §1
# Plasmodium falciparum [3] = experiment: Antimalarial activity against erythrocytic stage of chloroquine-sensitive Plasmodium falciparum NF54 after 48 hrs by [3H]-hypoxanthine incorporation assay; type: functional, organism-based
# Outline: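 ³H-hypoxanthine incorporation against P. falciparum NF54. DMSO stocks at 10 mg/mL were added to cultures in hypoxanthine-free RPMI 1640 with HEPES, NaHCO₃, neomycin and Albumax, using human A⁺ red cells at 2.5% haematocrit and 0.3% parasitaemia. Eleven 3-fold serial dilutions were tested. Incubation was under 4% CO₂/3% O₂/93% N₂. ³H-hypoxanthine was added after 48 h, followed by a further 24 h. Cells were harvested onto glass-fibre filters. IC₅₀ is the mean of two independent assays.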
# [4] = Selectivity index, ratio of IC50 for rat L6 cells to IC50 for erythrocytic stage of chloroquine-sensitive Plasmodium falciparum NF54; type: toxicity, cell-based; conditions: read-out: Ratio IC50
# Outline: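 Selectivity index is the L6 cytotoxicity IC₅₀ divided by the NF54 antiplasmodial IC₅₀. Each IC₅₀ is the mean of two independent assays.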
# L6 = experiment: Cytotoxicity against rat L6 cells after 70 hrs by Alamar Blue assay; type: functional, cell-based; conditions: L6, 70 h
# Outline: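 Rat skeletal myoblast L6 cells, 4000 per well, in RPMI 1640 with 1% L-glutamine and 10% fetal bovine serum. Eleven 3-fold serial drug dilutions were tested. Alamar Blue was added for a final 2 h. Fluorescence was read at excitation 536 nm and emission 588 nm. IC₅₀ is the mean of two independent assays.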
# [5] = Binding affinity to haematin assessed as inhibition of beta-haematin formation after 5 to 6 hrs by pyridine-ferrichrome-based method
# Outline: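 Detergent (NP-40) mediated β-haematin formation assay, run manually. Compounds came from 20, 2 and 0.4 mM DMSO stocks, tested at 0–1000 µM final. Haematin was 100 µM final in 0.5 M acetate buffer, pH 4.8. Incubation was 5–6 h at 37 °C. Read-out used the pyridine-ferrichrome method with UV–vis absorbance. IC₅₀ came from sigmoidal dose–response fits.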
# [6] = Selectivity index, ratio of IC50 for rat L6 cells to IC50 for chloroquine/pyrimethamine-resistant Plasmodium falciparum K1; type: toxicity, cell-based; conditions: read-out: Ratio IC50
SMILES,Ratio IC50 [1],IC50 (Plasmodium falciparum [2]) [µM],IC50 (Plasmodium falciparum [3]) [µM],selectivity ratio [4],IC50 (L6) [µM],IC50 [5] [µM],selectivity ratio [6]
Cc1ccc2nc(NCCCNC(=O)Nc3ccccc3)c3c4ccccc4[nH]c3c2c1,1.8,0.0425,0.0236,40.9,0.966,17.2,22.7
Cc1ccc2nc(NCCCN)c3c4ccccc4n(C)c3c2c1,,,0.0314,6.1,0.192,29.5,
O=C(NCCCCCCNc1nc2ccccc2c2[nH]c3ccccc3c12)Nc1ccccc1,1.1,0.0244,0.0221,39,0.862,16.2,35.3
CN(C)CCCNc1nc2ccc(Br)cc2c2c1c1ccccc1n2C,,,0.0486,9.4,0.457,39.9,
Clc1nc2ccccc2c2[nH]c3ccccc3c12,,,10.2,18.9,193,> 1000,
CS(=O)(=O)NCCCNc1nc2ccccc2c2[nH]c3ccccc3c12,,,0.0543,19.6,1.06,118,
O=C(NCCCNc1nc2ccccc2c2[nH]c3ccccc3c12)Nc1ccccc1,22.4,0.0537,0.0024,480,1.15,23.9,21.5
Cn1c2ccccc2c2c(Cl)nc3ccccc3c21,,,7.39,2.3,17.3,> 1000,
O=C(NCCCNc1nc2ccccc2c2[nH]c3ccccc3c12)c1cccs1,1.2,0.0849,0.0724,48.3,3.5,24.1,41.2
O=C(NCCCNc1nc2ccc([N+](=O)[O-])cc2c2[nH]c3ccccc3c12)Nc1ccccc1,,,0.0242,192,4.64,15.2,
Cc1ccc2nc(NCCCN)c3c4ccccc4[nH]c3c2c1,,,0.0361,8.9,0.322,60.9,
Cn1c2ccccc2c2c(NCCCN)nc3ccc(Br)cc3c21,,,0.0313,26.3,0.825,26.6,
C[C@@H]1CC[C@H]2[C@@H](C)C(=O)O[C@@H]3O[C@@]4(C)CC[C@@H]1[C@]32OO4 [ARTEMISININ],0.7,0.0028,0.0043,,,,
CCN(CC)CCCC(C)Nc1ccnc2cc(Cl)ccc12 (stereo not drawn) [CHLOROQUINE],,,,,,30,
CCN(CC)C(=O)NCCCNc1nc2ccccc2c2[nH]c3ccccc3c12,,,0.0411,86.8,3.57,39.2,
CC(CNC(=O)Nc1ccccc1)CNc1nc2ccc(Cl)cc2c2[nH]c3ccccc3c12 (stereo not drawn),1.6,0.0175,0.0109,377,4.11,14.6,235
Cn1c2ccccc2c2c(NCCCNC(=O)Nc3ccccc3)nc3ccccc3c21,,,0.0073,14.8,0.108,22.7,
O=S(=O)(NCCCNc1nc2ccccc2c2[nH]c3ccccc3c12)c1ccccc1,1.3,0.0929,0.072,11.3,0.811,24.2,8.7
O=C(NCCCNc1nc2ccc(Cl)cc2c2[nH]c3ccccc3c12)Nc1ccccc1,1.9,0.05,0.027,95.1,2.57,14.4,51.4
NCCCN1CCN(CCCNc2nc3ccccc3c3[nH]c4ccccc4c23)CC1,,,0.0264,67.3,1.78,62.4,
O=C(NCCCNc1nc2ccc(F)cc2c2[nH]c3ccccc3c12)Nc1ccccc1,1.9,0.0492,0.0257,58.5,1.5,22.7,30.6

SMILES,Ratio IC50 [1],IC50 (Plasmodium falciparum [2]) [µM],IC50 (Plasmodium falciparum [3]) [µM],selectivity ratio [4],IC50 (L6) [µM],IC50 [5] [µM],selectivity ratio [6]
NCCCCNc1nc2ccccc2c2[nH]c3ccccc3c12,,,0.0361,20.5,0.739,62,
CN(C)CCCNc1nc2ccc(Cl)cc2c2c1c1ccccc1n2C,,,0.0409,7.7,0.313,25.9,
c1ccc2c(c1)nc(NCC1CCCO1)c1c3ccccc3[nH]c21 (stereo not drawn),,,0.113,18.1,2.05,148,
NCCCNc1nc2ccc(Br)cc2c2[nH]c3ccccc3c12,,,0.0081,110,0.891,19.4,
Cn1c2ccccc2c2c(NCC(C)(C)CN)nc3ccc(Cl)cc3c21,,,0.0954,4.5,0.425,38.4,
NCCCNc1nc2ccc(F)cc2c2[nH]c3ccccc3c12,,,0.013,49.1,0.639,14.3,
OCCNc1nc2ccccc2c2[nH]c3ccccc3c12,,,0.141,6.3,0.891,200,
COc1ccc(Nc2nc3ccccc3c3[nH]c4ccccc4c23)c(OC)c1,,,0.317,48,15.2,44.1,
Cn1c2ccccc2c2c(NCC(C)(C)CN)nc3ccc(Br)cc3c21,,,0.0583,9.9,0.576,41.2,
O=C(NCCCNc1nc2cccc(Br)c2c2[nH]c3ccccc3c12)Nc1ccccc1,,,0.289,12.6,3.62,22,
Cn1c2ccccc2c2c(NCC(C)(C)CN)nc3ccccc3c21,,,0.274,0.9,0.259,1000,
c1ccc2c(c1)nc(N1CCCNCC1)c1c3ccccc3[nH]c21,,,0.0632,65,4.11,171,
COc1ccc2nc(NCCCN)c3c4ccccc4n(C)c3c2c1,,,0.0329,4.2,0.138,56.9,
Cn1cc2c3ccccc3nc-2c2ccccc21 [ISOCRYPTOLEPINE],,,,,,,1.5
c1ccc(CNc2nc3ccccc3c3[nH]c4ccccc4c23)cc1,,,0.0186,158,2.93,30.6,
CCN(CC)Cc1cc(Nc2ccnc3cc(Cl)ccc23)ccc1O,,,,,,11,
Cn1c2ccccc2c2c(NCCCN)nc3ccc(Cl)cc3c21,,,0.0354,17.5,0.62,28,
CN(C)CCCNc1nc2ccccc2c2c1c1ccccc1n2C,,,0.0932,7.5,0.701,> 1000,
Cn1c2ccccc2c2c(NCCCN)nc3ccc(F)cc3c21,,,0.0527,5.5,0.292,25.8,
OCCCNc1nc2ccccc2c2[nH]c3ccccc3c12,,,0.227,3.2,0.717,287,
